HIV Env fusion – blocks HIV Env-driven cell-cell fusion | inhibition, % at 12.3 µM | HeLa-JRFL Env/CEM21 cell fusion, luciferase | 360,000 compounds, 1.1% hits | AID 651610;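 active = mean replicate inhibition score of at least 50 and every replicate individually at or above 50; inconclusive = only one of the two criteria met; inactive = mean below 50 and not all replicates reaching 50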;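 note: 0% = plate neutral controls and 100% = maraviroc near 300 nM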
SR-BI DiI-HDL act – enhances SR-BI lipid uptake from DiI-HDL; 320,000 compounds, 0.096% hits; CHO ldlA[mSR-BI] cells, DiI-HDL uptake fluorescence, 3 h; 100 = double the neutral-control signal; activation, % at 12.5 µM;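 active = mean replicate activation of at least 60% and every replicate at or above 60%; inconclusive = mean or all-replicate condition met, but not both; inactive = mean below 60% and not all replicates reaching 60%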;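 note: 0% = median plate neutral-control signal and 100% = twice that signal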
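material = CHO ldlA[mSR-BI] cells | medium = Ham's F12 with 0.5% BSA, HEPES 25 mM, pH 7.4 | reagent = fluorescent DiI-HDL, 10 µg/mL final | compound dosing = single-point compound dose | incubation = 3 h, 37 °C | measured by = bottom-read fluorescence, 550/595 nm | measure = HDL uptake via cellular fluorescence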
Rtt109 Vps75 – blocks Candida albicans Rtt109/Vps75 acetyltransferase activity; purified Rtt109/Vps75, ThioGlo CoA-SH fluorescence, 4 h; 330,000 compounds, 0.16% hits; Q5AAJ8; inhibition, % at 34.9 µM;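 active = inhibition of at least 50% in every replicate; inconclusive = best replicate reaches 50% inhibition but some replicates fall short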
Target sequence (Q5AAJ8 whole entry, looked up): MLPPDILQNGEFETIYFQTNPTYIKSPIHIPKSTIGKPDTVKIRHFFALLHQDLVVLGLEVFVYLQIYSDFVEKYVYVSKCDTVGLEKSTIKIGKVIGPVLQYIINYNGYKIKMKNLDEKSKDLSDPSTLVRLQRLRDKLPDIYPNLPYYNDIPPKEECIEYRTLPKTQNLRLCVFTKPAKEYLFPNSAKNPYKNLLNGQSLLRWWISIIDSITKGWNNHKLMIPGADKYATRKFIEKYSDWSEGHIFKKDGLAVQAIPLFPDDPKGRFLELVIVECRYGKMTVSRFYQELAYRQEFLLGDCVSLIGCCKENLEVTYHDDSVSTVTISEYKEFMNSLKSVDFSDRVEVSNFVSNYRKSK
PglD inh – inhibitors of Campylobacter jejuni PglD acetyltransferase; purified PglD enzyme, DTNB colorimetric CoA detection; inhibition, % at 12.5 µM; 360,000 compounds, 0.098% hits; in the data active = inhibition above about 16%, passing the limit was not always enough; inconclusive = no clear call, values can overlap the other calls
SR-BI HDL uptake – mouse SR-BI HDL lipid transfer inhibition; Q61009; ldlA[mSR-BI] CHO cells, DiI-HDL uptake fluorescence, 3 h; inhibition, % at 12.5 µM; 320,000 compounds, 0.96% hits; AID 488896;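 active = mean replicate inhibition of at least 70% and a set share of replicates each scoring 70 or more; inconclusive = meets just one of the two criteria; inactive = fails both criteria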;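 note: 0% = median of neutral control wells and 100% = median of positive control wells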
N-glyco inh – blocks N-linked glycosylation in D54 reporter cells; reporter increase, % at 12.5 µM; 360,000 compounds, 0.23% hits; D54 ERlucT glycosylation luciferase reporter, 24 h; percent of 100 nM tunicamycin response;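 active = mean luciferase reporter signal, scaled so untreated is 0 and the glycosylation-blocking control 100, at or above a set limit in every replicate; inconclusive = mean reaches the limit but not every replicate does; inactive = mean below the limit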;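 note: luciferase carries N-glycosylation sites so blocking glycosylation raises the light; 0% = median of neutral control wells and 100% = median of 100 nM tunicamycin wells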
* = called active by the depositor; ? = inconclusive; / = no result shown; [ ] = another dose, or the depositor's remark. In the library only some 1.9% were active in any assay of this set; here they are far more common.

SMILES	HIV Env fusion	SR-BI DiI-HDL act	Rtt109 Vps75	PglD inh	SR-BI HDL uptake	N-glyco inh
Oc1ccc(-c2nc(-c3ccc(F)cc3)c(-c3ccncc3)[nH]2)cc1	57.1*	-73.9	3.6	-2.4	73.9*	0.3
Cc1sc2ncnc(Nc3ccc(N4CCOCC4)cc3)c2c1-c1ccccc1	32.6	-76.0	4.7	/	76.0*	-5.8
CCc1ccc(N(C(=O)c2snc(C(N)=O)c2N)C(C(=O)NC2CCCC2)c2ccco2)cc1 (stereo not given)	55.9*	28.3	19.3	6.1	-28.3	-0.6
C[C@@H]1CN([C@@H](C)CO)C(=O)c2cc(NS(=O)(=O)c3ccc(Cl)cc3)ccc2O[C@@H](C)CCCCO[C@H]1CN(C)Cc1ccc2c(c1)OCO2	-58.0[16.7 µM]	/	/	7.5	/	/
Cc1ccc(-c2cc(C(=O)Nc3cc(C)on3)c3ccccc3n2)cc1	-28.2	-73.7	-1.0	/	73.7*	2.6
C[C@H](CO)N1C[C@H](C)[C@H](CN(C)Cc2ccc(C(=O)O)cc2)Oc2ccc(NC(=O)Cc3ccccc3)cc2C1=O	-35.3[16.7 µM]	/	/	6.4	/	/
O=C(CCN1CCCCC1)N[C@@H]1CC[C@@H](CCn2cc(-c3ccccc3)nn2)O[C@@H]1CO	74.9*[16.7 µM]	/	/	0.9	/	/
COc1ccc(Nc2c([N+](=O)[O-])ccc3c2=NC2(CCCCC2)N=3)cc1	-20.0	-86.5	-1.2	-1.1	86.5*	-4.8
Nc1ccc2cc3[nH]c4cc(N)ccc4c3nc2c1	60.8*	4.8	5.5	/	-4.8	-19.3
O=C(Nc1cccnc1Cl)c1cc([N+](=O)[O-])ccc1Cl	-4.8	12.4	2.4	2.7	-12.4	-0.2
C[C@H](CO)N1C[C@H](C)[C@H](CN(C)S(=O)(=O)c2ccccc2)Oc2ccc(NS(=O)(=O)c3ccccc3)cc2CC1=O	90.6*[16.7 µM]	/	/	2.7	/	/
O=C(N/N=C/c1ccc(OC(=O)c2ccccc2)cc1)c1cccnc1	56.7*	6.3	-11.5	-2.0	-6.3	3.9
CCOc1ccc(N2CC(NS(=O)(=O)c3cccs3)CC2=O)cc1 (stereo not given)	55.8*	3.3	-4.6	3.3	-3.3	-2.8
CCOc1ccc(-n2c(SCC(=O)Nc3cc(OC)c([N+](=O)[O-])cc3C)nc3ccccc32)cc1	11.0	-81.9	/	-1.4	81.9*	-4.9
CN1CCc2c(sc(NC(=O)c3ccc([N+](=O)[O-])o3)c2C(N)=O)C1	71.7*	-5.4	-8.3	-2.9	5.4	-23.5
COc1ccc(-c2ccc3c(c2)C2CC3CCN2C(=O)OCc2ccccc2)cc1 (stereo not given)	37.5	11.5	4.9	2.8	-11.5	2.6
O=C1CC(c2cccc([N+](=O)[O-])c2)c2ccc3ccccc3c2N1 (stereo not given)	93.1*	-32.2	-6.8	-1.5	32.2	-0.8
CC1=CC(C)(C)N(C(=O)c2ccccc2)c2ccc(C)cc21	94.2*	-40.7	-7.8	-3.0	40.7	-0.6
C[C@H](CO)N1C[C@H](C)[C@H](CN(C)S(=O)(=O)c2ccccc2)Oc2ccc(NS(=O)(=O)c3ccc(Cl)cc3)cc2CC1=O	56.5*[16.7 µM]	/	/	0.4	/	/
CCCCCCCCCCCCCCCCCCNc1ccn(C2OC(COP(=O)(O)OCC3OC(n4cc(F)c(=O)[nH]c4=O)CC3O)C(O)C2O)c(=O)n1 (stereo not given)	21.2	28.6	13.4	/	-28.6	34.9*
CC(C)NC(=O)N(C)C[C@H]1Oc2ccc(NC(=O)C3CCCCC3)cc2CC(=O)N([C@@H](C)CO)C[C@H]1C	0.2[16.7 µM]	/	/	2.3	/	/
CO[C@H]1CN(C)C(=O)c2cc(NS(=O)(=O)c3ccc(C)cc3)ccc2OC[C@@H](C)N(Cc2nccs2)C[C@@H]1C	18.9[16.7 µM]	/	/	27.8	/	/
CCOC(=O)c1sc2nc3c(SCCC(=O)O)cc(C(=O)c4cc(OC)ccc4O)cn3c(=O)c2c1C	71.8*	/	-0.2	/	/	-3.8
Cc1noc(C)c1NC(=O)Nc1ccc2c(c1)C(=O)N([C@@H](C)CO)C[C@H](C)[C@@H](CN(C)C(=O)Nc1cccc3ccccc13)OCCCC[C@@H](C)O2	0.8[16.7 µM]	/	/	-0.7	/	/
CCOC(=O)N1CCN(Cc2c(O)ccc3ccccc23)CC1	4.5	-13.2	133.2*	6.0	13.2	-1.5
SMILES	HIV Env fusion	SR-BI DiI-HDL act	Rtt109 Vps75	PglD inh	SR-BI HDL uptake	N-glyco inh
COc1cc(Nc2nc(-c3ccccc3)c3cc(C)ccc3n2)cc(OC)c1OC	-16.0	-71.9	2.9	3.5	71.9*	7.8
COc1ccc(-c2c(-c3cc(OC)c(OC)c(OC)c3)noc2C)cn1	/	-1.4	2.4	0.9	1.4	29.7*
CC[C@@H](C)[C@H](NC(=O)Cc1c(C)c2cc3c(C)coc3c(C)c2oc1=O)C(=O)O	-6.8	/	11.4	0.0	/	1.8
COc1cccc(S(=O)(=O)N[C@@H]2CC[C@H](CCN)O[C@H]2CO)c1	65.6*[16.7 µM]	/	/	-0.3	/	/
CO[C@H]1CN(C)C(=O)c2ccc(NC(=O)C3CC3)cc2OC[C@@H](C)N(C(=O)c2ccccc2F)C[C@H]1C	15.1[16.7 µM]	/	/	3.5	/	/
C[C@H](O)C#Cc1ccc2c(c1)O[C@@H](CN(C)C(=O)Cc1ccccn1)[C@H](C)CN([C@@H](C)CO)S2(=O)=O	-0.5[16.7 µM]	/	/	7.0	/	/
Cc1cccc(N2CCN(C(=O)C3CCCCC3)CC2)c1C	/	-27.3	10.1	2.9	27.3	-2.3
COc1ccc(OC)c(Nc2nc(-c3sc(N)nc3C)cs2)c1	-39.1	-51.9	9.3	/	51.9	3.2
CC(=O)N(c1ccc2oc(=O)sc2c1)S(=O)(=O)c1ccccc1	/	-12.4	67.5*	/	12.4	2.5
CCOC(=O)C1=C(C(=O)OCC)C2N(Cc3ccc(C#N)cc3)c3ccccc3[C@@]23C[C@@H](C(=O)OC)N(S(=O)(=O)c2cccs2)C3=N1 (stereo not given in full)	11.0	/	/	/	/	/
C[C@@H]1CN([C@H](C)CO)C(=O)c2cccc(NS(C)(=O)=O)c2O[C@@H]1CN(C)S(=O)(=O)c1ccc(F)cc1	16.5[16.7 µM]	/	/	/	/	/
COc1cccc(C(=O)Nc2ccc3c(c2)C(=O)N(C)[C@@H]2CC[C@@H](CC(=O)NCCCN4CCOCC4)O[C@H]2CO3)c1	-15.4[16.7 µM]	/	/	-1.7	/	/
CN1CC(c2ccccc2)C2(SC(=S)N(Cc3ccco3)C2=O)C12C(=O)Nc1ccccc12 (stereo not given)	77.4*	6.5	-10.7	-3.4	-6.5	-6.8
CCOP(=O)(OCC)c1nc(-c2cccc3ccccc23)oc1NCCc1ccc(OC)cc1	62.7*	12.3	-21.3	1.8	-12.3	-6.0
C[C@@H]1CN([C@@H](C)CO)C(=O)c2cc(NC(=O)CCCN(C)C)ccc2O[C@@H]1CN(C)S(=O)(=O)c1ccc(F)cc1	/	/	/	-3.2	/	/
Cc1ccccc1Oc1cccc(C(=O)/C(C#N)=C/N(C)C)c1	-25.0	-7.5	3.5	2.6	7.5	2.0
